{"source": "the EternaBench riboswitch data", "key": {"[1]": {"tested_on": "MS2 coat protein", "experiment": "apparent Kd, MS2 coat protein; higher = weaker binding; RNA-MaP array; theophylline 2 mM where present", "in_short": "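On Illumina sequencing-chip clusters, designs were transcribed by stalled E. coli RNA polymerase and titrated with SNAP-549-labelled MS2 coat protein (0.7 or 1.5 nM, doubling to 3 µM), without and then with constant ligand, in 100 mM Tris-HCl pH 7.5, 80 mM KCl, 4 mM MgCl2, BSA, DTT, yeast tRNA and Tween-20. Apparent Kd is the median of filtered per-cluster curve fits to green signal normalised to red-channel RNA signal and control-cluster median Fmax.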"}, "[2]": {"tested_on": "MS2 coat protein", "experiment": "apparent Kd, MS2 coat protein; higher = weaker binding; RNA-MaP array", "in_short": "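RNA designs were transcribed from sequenced DNA templates on an Illumina sequencing chip and then incubated at room temperature with fluorescently labeled MS2 coat protein at 1.5 nM to 3 μM, with or without input ligand, in Tris-HCl pH 7.5 buffer containing KCl, MgCl2, BSA, DTT, tRNA and Tween20. Incubation lasted 0.8–1.5 h at the lowest protein concentrations and 10–20 min at the highest. Apparent Kd is the median of binding-curve fits made for each cluster. Designs measured on fewer than 10 clusters were excluded.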"}, "[3]": {"settings": "designed as: ON switch for theophylline, no ligand"}, "[4]": {"settings": "ligand present: theophylline, designed as: ON switch for theophylline"}, "[5]": {"settings": "designed as: OFF switch for theophylline, no ligand"}, "[6]": {"settings": "ligand present: theophylline, designed as: OFF switch for theophylline"}, "[7]": {"settings": "designed as: ON switch for flavin mononucleotide, no ligand"}, "[8]": {"settings": "ligand present: flavin mononucleotide, designed as: ON switch for flavin mononucleotide"}, "[9]": {"settings": "designed as: OFF switch for flavin mononucleotide, no ligand"}, "[10]": {"settings": "ligand present: flavin mononucleotide, designed as: OFF switch for flavin mononucleotide"}}}
{"sequence": "ACGACGCAUAGUGAUACCAGUAGAACAUGAGGAUCACCCAUGUCUGUGGCGCACCACCUCUGCCCUUGGCAGCACUAUGCGUCAG", "values": [{"measurement": "apparent Kd", "setting": "[1]; [3]", "value": 13.4, "unit": "nM"}, {"measurement": "apparent Kd", "setting": "[1]; [4]", "value": 12.8, "unit": "nM"}]}
{"sequence": "GAUGAACUAUAUGAUACCAGACAACAUGAGGAUCACCCAUGUGAAUGUCGUCCUCUGCCUGUCCCUUGGCAGCGUAUAGUUUAUC", "values": [{"measurement": "apparent Kd", "setting": "[1]; [5]", "value": 29.6, "unit": "nM"}, {"measurement": "apparent Kd", "setting": "[1]; [6]", "value": 177, "unit": "nM"}]}
{"sequence": "AGCCCUGUACUAGAUACCAGCUACAUGAGGAUCACCCAUGUGCGUCAAGACUGACUGUGUAGCCCUUGGCAGCUACUCGCAUGUA", "values": [{"measurement": "apparent Kd", "setting": "[1]; [5]", "value": 15.7, "unit": "nM"}, {"measurement": "apparent Kd", "setting": "[1]; [6]", "value": 25.5, "unit": "nM"}]}
{"sequence": "ACUUUGUCGGGUGAUACCAGCCUCGGCACAUCUCGUGCCGAACAUGAGGAUCACCCAUGUGGCCCUUGGCAGCACAUGACAACUC", "values": [{"measurement": "apparent Kd", "setting": "[1]; [3]", "value": 375, "unit": "nM"}, {"measurement": "apparent Kd", "setting": "[1]; [4]", "value": 67, "unit": "nM"}]}
{"sequence": "AAUCUGUCGGGUGAUACCAGCCUCGGCGCAUCUCGCACCGAACAUGAGGAUCACCCAUGUGGCCCUUGGCAGCACAUGACAAAUC", "values": [{"measurement": "apparent Kd", "setting": "[1]; [3]", "value": 371, "unit": "nM"}, {"measurement": "apparent Kd", "setting": "[1]; [4]", "value": 82.2, "unit": "nM"}]}
{"sequence": "AGUGUUAUAACUGAUACCAGACUCUCAUGUUUACAUGAGGAUCACCCAUGUUAUUUCUUUGUCCCUUGGCAGCAGAAUUAACACA", "values": [{"measurement": "apparent Kd", "setting": "[1]; [3]", "value": 208, "unit": "nM"}, {"measurement": "apparent Kd", "setting": "[1]; [4]", "value": 38.2, "unit": "nM"}]}
{"sequence": "AGCCUAUUACAUGAGGAUCACCCAUGUGAUACCAGUCAGGAAACUGACCCUUGGCAGCGCAUGAGGAUCACCCAUGCGCUAGGCA", "values": [{"measurement": "apparent Kd", "setting": "[1]; [5]", "value": 10.1, "unit": "nM"}, {"measurement": "apparent Kd", "setting": "[1]; [6]", "value": 10.2, "unit": "nM"}]}
{"sequence": "GCACCAGGUACGGAUACCAGCUGCCCGAGAUACAUGAGGAUCACCCAUGUGACCUGGUUUAGCCCUUGGCAGCUGUACCUGGUGC", "values": [{"measurement": "apparent Kd", "setting": "[1]; [3]", "value": 13.6, "unit": "nM"}, {"measurement": "apparent Kd", "setting": "[1]; [4]", "value": 9.99, "unit": "nM"}]}
{"sequence": "GAUGAACUAUUUGAUACCAGACAACAUGAGGAUCACCCAUGUGCGCGUCGUCCUCUGCCUGUCCCUUGGCAGCAAAUAGUUUAUC", "values": [{"measurement": "apparent Kd", "setting": "[1]; [5]", "value": 58.5, "unit": "nM"}, {"measurement": "apparent Kd", "setting": "[1]; [6]", "value": 97.1, "unit": "nM"}]}
{"sequence": "GGGCCUGUAGGCAGGCCCACAGCGGGUGAUACCAGCAAUAAAACUUGCCCUUGGCAGCACACAGCUACAUGAGGAUCACCCAUGU", "values": [{"measurement": "apparent Kd", "setting": "[1]; [3]", "value": 41.2, "unit": "nM"}, {"measurement": "apparent Kd", "setting": "[1]; [4]", "value": 70.5, "unit": "nM"}]}
{"sequence": "AGUAAUCUAAGAGAUACCAGACGGUAUAUAACAUGAGGAUCACCCAUGUUUUGGGUGUACGUCCCUUGGCAGCUCAAAAUGAUAA", "values": [{"measurement": "apparent Kd", "setting": "[1]; [3]", "value": 230, "unit": "nM"}, {"measurement": "apparent Kd", "setting": "[1]; [4]", "value": 115, "unit": "nM"}]}
{"sequence": "AGCAAUACAUAAGGAUAUGACAUCCAAGAGGAAUCAGAAGGUAUGCAGGCGACAUGAGGAUCACCCAUGUAAUCAUGAGGCAAU", "values": [{"measurement": "apparent Kd", "setting": "[2]; [7]", "value": 19.4, "unit": "nM"}, {"measurement": "apparent Kd", "setting": "[2]; [8]", "value": 15.8, "unit": "nM"}]}
{"sequence": "CGGAAACAUGAGGAUCACCCAUGUGUAGAAAAGACAGGAUAUGACAAGGGCUUGAAGUGCUCAGAAGGGUCUGGAC", "values": [{"measurement": "apparent Kd", "setting": "[2]; [7]", "value": 15.4, "unit": "nM"}, {"measurement": "apparent Kd", "setting": "[2]; [8]", "value": 11.2, "unit": "nM"}]}
{"sequence": "AGUUCACAGGUGAGGAUAUCGGAGCACACAGACAGCGAGAAGGCACAUGAGGAUCACCCAUGUGGUCAGAAAAC", "values": [{"measurement": "apparent Kd", "setting": "[2]; [9]", "value": 8.73, "unit": "nM"}, {"measurement": "apparent Kd", "setting": "[2]; [10]", "value": 10.8, "unit": "nM"}]}
{"sequence": "CAUCAUGGGCUUGGACAAAUUGUGCUUGAUACCAGAAAUCACCGGUUCCCUUGGCAGCAACCCACAUGAGGAUCACCCAUGUGGA", "values": [{"measurement": "apparent Kd", "setting": "[2]; [5]", "value": 20.6, "unit": "nM"}, {"measurement": "apparent Kd", "setting": "[2]; [6]", "value": 31.2, "unit": "nM"}]}
{"sequence": "GGGUAACAUGAGGAUCACCCAUGUGAGGAUAUCCAUUGUUGGCGACCGGUACGACCACGGAGAAGGCACAGUUC", "values": [{"measurement": "apparent Kd", "setting": "[2]; [9]", "value": 35, "unit": "nM"}, {"measurement": "apparent Kd", "setting": "[2]; [10]", "value": 69.5, "unit": "nM"}]}
{"sequence": "UUACGGGAAGGAUAUCAUUGAAGGUACAUGAGGAUCACCCAUGUCUGAUGCGCAUCGCCGUGAGAAGGUCCUGCUU", "values": [{"measurement": "apparent Kd", "setting": "[2]; [9]", "value": 38.2, "unit": "nM"}, {"measurement": "apparent Kd", "setting": "[2]; [10]", "value": 14.9, "unit": "nM"}]}
{"sequence": "UGAAACUAGCCUAAGGAUAUAUAAGUGUGAACAUGAGGAUCACCCAUGUAUGGGAACAAGUGCUGAUAGAAGGUAGGAAUCUCCAA", "values": [{"measurement": "apparent Kd", "setting": "[2]; [7]", "value": 80.3, "unit": "nM"}, {"measurement": "apparent Kd", "setting": "[2]; [8]", "value": 43.2, "unit": "nM"}]}
{"sequence": "ACUGUACUGGGAGGAUAUGGAGAGUUACCGUAAAUAAUCUACUAGACAUGAGGAUCACCCAUGUUCCAGAAGGCCCCAUGGACC", "values": [{"measurement": "apparent Kd", "setting": "[2]; [7]", "value": 14.9, "unit": "nM"}, {"measurement": "apparent Kd", "setting": "[2]; [8]", "value": 10.4, "unit": "nM"}]}
{"sequence": "GAUUCGCAGUCGGCCGCCACUAACAUGAGCUGCUAGUUAUUAUCACAUGAGGAUCACCCAUGUCUUAGGACCGGGACAACCUGUU", "values": [{"measurement": "apparent Kd", "setting": "[2]; designed as: ON switch for tryptophan, no ligand", "value": 77.7, "unit": "nM"}, {"measurement": "apparent Kd", "setting": "[2]; ligand present: tryptophan, designed as: ON switch for tryptophan", "value": 71, "unit": "nM"}]}
{"sequence": "AGACUCCUAGCAGGAUAUGUUCAAGGAACAAAGAGAACAUGAGGAUCACCCAUGUACACAUAUGAACAGAAGGGCUGAAGAAAA", "values": [{"measurement": "apparent Kd", "setting": "[2]; [7]", "value": 8.24, "unit": "nM"}, {"measurement": "apparent Kd", "setting": "[2]; [8]", "value": 6.66, "unit": "nM"}]}
{"sequence": "CCACCAACAGGAUAUACGCUGAGGUUUUCUAACGGUCAUGUACAUGAGGAUCACCCAUGUAGAAGGGUUGUAGG", "values": [{"measurement": "apparent Kd", "setting": "[2]; [9]", "value": 37, "unit": "nM"}, {"measurement": "apparent Kd", "setting": "[2]; [10]", "value": 55.6, "unit": "nM"}]}
